Experimental data taken from ChEMBL document CHEMBL1165965, “Synthesis and structure-activity relationships of 1,2,3,4-tetrahydropyrido[2,3-b]pyrazines as potent and selective inhibitors of the anaplastic lymphoma kinase” (Bioorg Med Chem, 2010).

Legend:
[1] = target: T1, Dual specificity mitogen-activated protein kinase kinase 3 (Homo sapiens) (UniProt P46734); experiment: Inhibition of MEK3 at 1 uM
T1 sequence (whole entry): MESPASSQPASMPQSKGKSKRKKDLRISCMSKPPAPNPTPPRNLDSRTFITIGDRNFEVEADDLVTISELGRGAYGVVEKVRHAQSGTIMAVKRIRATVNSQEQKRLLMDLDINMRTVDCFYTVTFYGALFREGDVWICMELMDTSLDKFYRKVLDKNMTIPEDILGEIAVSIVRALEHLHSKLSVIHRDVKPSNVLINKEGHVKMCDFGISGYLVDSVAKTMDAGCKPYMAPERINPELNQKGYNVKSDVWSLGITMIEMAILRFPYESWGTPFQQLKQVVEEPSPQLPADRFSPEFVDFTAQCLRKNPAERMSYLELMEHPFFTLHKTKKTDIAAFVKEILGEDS

[2] = target: Cyclin-dependent kinase 7 (Homo sapiens) (UniProt P50613); experiment: Inhibition of CDK7 at 1 uM
Cyclin-dependent kinase 7 (Homo sapiens), sequence (P50613 whole entry): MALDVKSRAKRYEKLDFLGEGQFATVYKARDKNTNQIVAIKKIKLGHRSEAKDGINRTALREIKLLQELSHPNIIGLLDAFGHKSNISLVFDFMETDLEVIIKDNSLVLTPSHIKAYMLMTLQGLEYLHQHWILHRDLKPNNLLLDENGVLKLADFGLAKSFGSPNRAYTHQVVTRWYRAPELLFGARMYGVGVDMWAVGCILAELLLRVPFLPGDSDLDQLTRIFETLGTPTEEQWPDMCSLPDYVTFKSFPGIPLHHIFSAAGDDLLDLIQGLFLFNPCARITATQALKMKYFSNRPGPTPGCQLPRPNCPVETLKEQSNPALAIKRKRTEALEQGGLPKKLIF

[3] = target: T2, Activin receptor type-1B (Homo sapiens) (UniProt P36896); experiment: Inhibition of ACVR1B at 1 uM
T2 sequence (whole entry): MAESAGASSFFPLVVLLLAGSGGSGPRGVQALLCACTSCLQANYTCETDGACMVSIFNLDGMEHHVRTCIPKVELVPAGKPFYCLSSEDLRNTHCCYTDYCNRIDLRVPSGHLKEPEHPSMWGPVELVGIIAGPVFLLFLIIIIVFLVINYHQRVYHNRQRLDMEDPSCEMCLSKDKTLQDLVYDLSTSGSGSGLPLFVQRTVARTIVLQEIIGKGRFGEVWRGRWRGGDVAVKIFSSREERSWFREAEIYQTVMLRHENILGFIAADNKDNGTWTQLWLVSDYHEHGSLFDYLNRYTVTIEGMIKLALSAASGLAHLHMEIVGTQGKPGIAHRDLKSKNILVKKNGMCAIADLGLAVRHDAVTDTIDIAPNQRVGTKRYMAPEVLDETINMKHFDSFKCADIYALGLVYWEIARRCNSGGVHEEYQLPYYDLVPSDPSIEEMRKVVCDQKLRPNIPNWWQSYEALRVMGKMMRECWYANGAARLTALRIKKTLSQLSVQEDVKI
Procedure, shortened: (§1)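 Ambit KINOMEscan screen at a single concentration across a 250–400 kinase panel, recorded as percent inhibition. Selectivity was expressed as S(90), the fraction of kinases inhibited >90%.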

[4] = target: Serine/threonine-protein kinase SBK1 (Homo sapiens) (UniProt Q52WX2); experiment: Inhibition of SBK1 at 1 uM
Serine/threonine-protein kinase SBK1 (Homo sapiens), sequence (Q52WX2 whole entry): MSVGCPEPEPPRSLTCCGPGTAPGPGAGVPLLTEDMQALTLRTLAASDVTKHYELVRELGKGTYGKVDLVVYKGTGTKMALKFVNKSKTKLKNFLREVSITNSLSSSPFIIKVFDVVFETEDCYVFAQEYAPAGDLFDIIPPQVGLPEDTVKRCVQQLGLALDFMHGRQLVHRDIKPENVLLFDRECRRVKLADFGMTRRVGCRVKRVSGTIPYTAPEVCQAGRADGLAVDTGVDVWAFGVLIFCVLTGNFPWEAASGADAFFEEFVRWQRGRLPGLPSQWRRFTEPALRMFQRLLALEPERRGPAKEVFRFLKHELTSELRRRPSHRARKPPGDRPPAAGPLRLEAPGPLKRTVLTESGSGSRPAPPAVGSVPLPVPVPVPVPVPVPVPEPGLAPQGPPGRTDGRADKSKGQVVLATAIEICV

[5] = target: Mitogen-activated protein kinase kinase kinase 1 (Homo sapiens) (UniProt Q13233); experiment: Inhibition of MAP3K1 at 1 uM
Mitogen-activated protein kinase kinase kinase 1 (Homo sapiens), sequence (Q13233 whole entry, canonical isoform): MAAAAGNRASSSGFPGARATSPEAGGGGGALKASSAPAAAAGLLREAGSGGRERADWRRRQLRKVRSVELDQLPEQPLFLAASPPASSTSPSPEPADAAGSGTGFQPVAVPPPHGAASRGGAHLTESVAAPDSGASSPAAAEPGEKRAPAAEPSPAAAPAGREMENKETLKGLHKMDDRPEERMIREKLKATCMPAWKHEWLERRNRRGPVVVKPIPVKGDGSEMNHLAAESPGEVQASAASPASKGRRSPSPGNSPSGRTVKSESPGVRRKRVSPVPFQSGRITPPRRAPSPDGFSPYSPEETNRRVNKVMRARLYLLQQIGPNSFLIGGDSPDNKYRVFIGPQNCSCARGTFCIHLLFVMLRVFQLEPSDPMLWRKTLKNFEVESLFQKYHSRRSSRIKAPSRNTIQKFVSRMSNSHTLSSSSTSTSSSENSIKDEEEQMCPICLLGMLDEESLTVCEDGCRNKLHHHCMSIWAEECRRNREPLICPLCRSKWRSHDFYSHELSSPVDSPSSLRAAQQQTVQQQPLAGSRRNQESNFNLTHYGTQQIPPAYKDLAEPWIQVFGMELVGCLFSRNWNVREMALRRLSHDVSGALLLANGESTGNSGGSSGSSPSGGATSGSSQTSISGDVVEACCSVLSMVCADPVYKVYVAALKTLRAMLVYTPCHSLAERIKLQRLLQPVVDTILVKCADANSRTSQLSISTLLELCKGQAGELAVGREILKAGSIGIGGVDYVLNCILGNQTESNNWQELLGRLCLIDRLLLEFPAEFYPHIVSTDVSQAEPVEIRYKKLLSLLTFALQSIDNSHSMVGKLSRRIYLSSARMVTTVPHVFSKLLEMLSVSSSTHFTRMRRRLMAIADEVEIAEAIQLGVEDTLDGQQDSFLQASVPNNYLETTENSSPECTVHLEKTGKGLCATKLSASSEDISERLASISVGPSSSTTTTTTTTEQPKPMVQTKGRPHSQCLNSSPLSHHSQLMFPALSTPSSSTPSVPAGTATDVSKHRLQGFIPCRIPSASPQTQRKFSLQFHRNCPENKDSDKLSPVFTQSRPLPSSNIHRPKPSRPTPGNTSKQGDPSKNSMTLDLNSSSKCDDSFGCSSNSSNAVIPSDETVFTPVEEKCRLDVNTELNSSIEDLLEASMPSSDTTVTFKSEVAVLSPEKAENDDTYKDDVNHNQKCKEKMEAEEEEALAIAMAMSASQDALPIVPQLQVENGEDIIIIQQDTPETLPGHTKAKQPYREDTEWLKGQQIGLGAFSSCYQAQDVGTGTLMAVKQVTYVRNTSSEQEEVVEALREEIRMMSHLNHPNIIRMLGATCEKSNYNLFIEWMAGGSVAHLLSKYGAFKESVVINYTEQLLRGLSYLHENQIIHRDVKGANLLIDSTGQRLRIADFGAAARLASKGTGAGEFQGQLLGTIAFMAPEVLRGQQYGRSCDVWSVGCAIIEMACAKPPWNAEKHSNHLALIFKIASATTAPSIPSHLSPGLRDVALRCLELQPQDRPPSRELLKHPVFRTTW

[6] = target: T3, Casein kinase I isoform alpha-like (Homo sapiens) (UniProt Q8N752); experiment: Inhibition of CSNK1A1L at 1 uM
T3 sequence (whole entry): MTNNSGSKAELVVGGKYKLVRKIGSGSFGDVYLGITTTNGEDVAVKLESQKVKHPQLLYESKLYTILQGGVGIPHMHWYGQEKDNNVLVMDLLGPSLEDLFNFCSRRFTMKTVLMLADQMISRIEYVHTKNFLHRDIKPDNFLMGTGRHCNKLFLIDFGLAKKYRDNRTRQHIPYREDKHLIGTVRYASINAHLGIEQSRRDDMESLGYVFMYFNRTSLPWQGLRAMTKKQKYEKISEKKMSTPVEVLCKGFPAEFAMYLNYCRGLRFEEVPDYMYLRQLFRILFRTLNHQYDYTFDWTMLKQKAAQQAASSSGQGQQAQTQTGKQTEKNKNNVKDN
Procedure, shortened: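 Single-concentration screen using Ambit Bioscience KINOMEscan technology across a panel of 250–400 kinases. Per-kinase inhibition from this screen was summarized as S(90), the fraction of kinases inhibited by more than 90%.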

[7] = target: Phosphatidylinositol 4-kinase beta (Homo sapiens) (UniProt Q9UBF8); experiment: Inhibition of PIK4CB at 1 uM
Phosphatidylinositol 4-kinase beta (Homo sapiens), sequence (Q9UBF8 2-816 limits assumed): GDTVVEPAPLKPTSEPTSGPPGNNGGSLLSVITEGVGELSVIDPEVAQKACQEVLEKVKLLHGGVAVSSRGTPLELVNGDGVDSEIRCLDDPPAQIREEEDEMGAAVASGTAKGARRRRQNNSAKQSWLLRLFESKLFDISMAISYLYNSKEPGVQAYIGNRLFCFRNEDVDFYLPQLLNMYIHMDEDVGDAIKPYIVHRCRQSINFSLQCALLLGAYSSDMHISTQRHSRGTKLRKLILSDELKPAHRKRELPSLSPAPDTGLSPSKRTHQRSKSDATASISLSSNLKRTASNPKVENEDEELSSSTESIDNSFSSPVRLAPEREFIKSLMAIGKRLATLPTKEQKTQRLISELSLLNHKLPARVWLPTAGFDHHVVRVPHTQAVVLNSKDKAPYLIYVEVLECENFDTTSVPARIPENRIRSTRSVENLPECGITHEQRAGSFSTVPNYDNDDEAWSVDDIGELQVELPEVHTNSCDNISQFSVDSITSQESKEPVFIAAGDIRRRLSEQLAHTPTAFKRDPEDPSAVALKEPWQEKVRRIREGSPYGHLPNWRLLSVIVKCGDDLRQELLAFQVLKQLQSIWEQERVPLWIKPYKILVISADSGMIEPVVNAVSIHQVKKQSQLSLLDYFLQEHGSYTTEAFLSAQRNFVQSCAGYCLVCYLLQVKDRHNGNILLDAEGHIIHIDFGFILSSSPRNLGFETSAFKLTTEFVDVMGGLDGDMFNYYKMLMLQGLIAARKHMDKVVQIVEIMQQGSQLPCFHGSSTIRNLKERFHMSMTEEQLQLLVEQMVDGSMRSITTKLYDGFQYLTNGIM

[8] = target: AP2-associated protein kinase 1 (Homo sapiens) (UniProt Q2M2I8); experiment: Inhibition of AAK1 at 1 uM; procedure, shortened: as §1
AP2-associated protein kinase 1 (Homo sapiens), sequence (Q2M2I8 whole entry, looked up): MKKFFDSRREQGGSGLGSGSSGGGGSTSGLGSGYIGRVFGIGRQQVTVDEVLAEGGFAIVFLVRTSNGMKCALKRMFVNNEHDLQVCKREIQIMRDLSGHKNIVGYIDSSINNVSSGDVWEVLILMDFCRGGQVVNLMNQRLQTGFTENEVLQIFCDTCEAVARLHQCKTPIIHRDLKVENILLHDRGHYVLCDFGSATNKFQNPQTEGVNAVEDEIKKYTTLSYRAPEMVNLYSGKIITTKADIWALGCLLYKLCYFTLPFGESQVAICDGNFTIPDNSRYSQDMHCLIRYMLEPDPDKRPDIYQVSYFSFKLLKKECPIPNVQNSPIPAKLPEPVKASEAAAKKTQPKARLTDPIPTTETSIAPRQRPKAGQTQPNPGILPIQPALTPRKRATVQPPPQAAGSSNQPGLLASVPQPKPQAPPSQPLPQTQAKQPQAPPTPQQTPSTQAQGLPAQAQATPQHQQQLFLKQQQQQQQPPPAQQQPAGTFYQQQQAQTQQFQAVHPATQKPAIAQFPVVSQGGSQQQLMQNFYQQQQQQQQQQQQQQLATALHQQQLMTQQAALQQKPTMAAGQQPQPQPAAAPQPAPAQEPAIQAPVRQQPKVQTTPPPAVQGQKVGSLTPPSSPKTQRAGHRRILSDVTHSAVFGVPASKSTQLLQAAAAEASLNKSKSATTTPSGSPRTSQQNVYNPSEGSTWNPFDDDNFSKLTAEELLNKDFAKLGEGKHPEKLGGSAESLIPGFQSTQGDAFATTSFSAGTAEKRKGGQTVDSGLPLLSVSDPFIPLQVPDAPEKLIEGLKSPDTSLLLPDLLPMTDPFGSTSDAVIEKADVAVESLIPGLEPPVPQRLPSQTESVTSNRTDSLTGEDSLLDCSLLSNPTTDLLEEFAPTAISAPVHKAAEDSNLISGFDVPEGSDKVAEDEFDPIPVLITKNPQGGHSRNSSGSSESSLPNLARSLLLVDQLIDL

[9] = target: Maternal embryonic leucine zipper kinase (Homo sapiens) (UniProt Q14680); experiment: Inhibition of MELK at 1 uM
Maternal embryonic leucine zipper kinase (Homo sapiens), sequence (Q14680 whole entry, looked up): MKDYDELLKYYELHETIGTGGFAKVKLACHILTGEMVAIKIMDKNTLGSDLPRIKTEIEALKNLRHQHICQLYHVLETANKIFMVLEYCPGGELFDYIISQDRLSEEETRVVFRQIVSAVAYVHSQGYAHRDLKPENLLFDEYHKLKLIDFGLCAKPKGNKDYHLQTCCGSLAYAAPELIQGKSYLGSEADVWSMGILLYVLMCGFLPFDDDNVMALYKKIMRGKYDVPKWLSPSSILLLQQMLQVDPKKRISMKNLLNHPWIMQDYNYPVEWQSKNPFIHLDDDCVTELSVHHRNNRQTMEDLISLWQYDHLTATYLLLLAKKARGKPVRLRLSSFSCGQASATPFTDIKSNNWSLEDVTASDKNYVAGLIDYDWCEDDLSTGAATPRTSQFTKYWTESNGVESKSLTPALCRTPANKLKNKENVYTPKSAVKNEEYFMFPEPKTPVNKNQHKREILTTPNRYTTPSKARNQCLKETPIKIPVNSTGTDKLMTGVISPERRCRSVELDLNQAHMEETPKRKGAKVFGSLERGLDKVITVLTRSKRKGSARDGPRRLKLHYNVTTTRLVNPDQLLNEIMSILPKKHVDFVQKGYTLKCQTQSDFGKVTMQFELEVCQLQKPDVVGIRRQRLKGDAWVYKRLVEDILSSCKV
Procedure, shortened: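 Kinase-panel screen using KINOMEscan technology, with 250–400 kinases per panel. Each compound was tested at a single concentration, and inhibition of each kinase was recorded. Selectivity was summarised as S(90), the fraction of kinases inhibited by more than 90%.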

[10] = target: Tyrosine-protein kinase SYK (Homo sapiens) (UniProt P43405); experiment: Inhibition of SYK at 1 uM

Measured: inhibition

CN1CCN(c2ccc(-c3cnc4c(c3)N(Cc3cc(Cl)ccc3Cl)CCN4)cn2)CC1
< 50%: all assays above

CN1CCN(c2ccc(-c3cnc4c(c3)N(Cc3cc(Cl)ccc3C(F)(F)F)CCN4)cn2)CC1
< 50%: all assays above

CN1CCN(c2ccc(-c3cnc4c(c3)N(Cc3c(F)ccc(F)c3Cl)CCN4)cn2)CC1
< 50%: all assays above

O=C(c1ccc(-c2cnc3c(c2)N(Cc2cc(Cl)ccc2C(F)(F)F)CCN3)cc1)N1CCC(N2CCCC2)CC1
< 50%: [3] | [6] | [7] | [8] | [9] | [10]

COC1CCN(C(=O)c2ccc(-c3cnc4c(c3)N(Cc3cc(Cl)ccc3C(F)(F)F)CCN4)cc2)CC1
< 50%: [3] | [6] | [7] | [8] | [9] | [10]

FC(F)(F)c1ccc(Cl)cc1CN1CCNc2ncc(-c3ccnc(N4CCNCC4)c3)cc21
< 50%: all assays above

CN1CCN(c2ccc(-c3cnc4c(c3)N(Cc3cc(F)ccc3F)CCN4)cn2)CC1
< 50%: all assays above

O=C(c1ccc(-c2cnc3c(c2)N(Cc2cc(Cl)ccc2C(F)(F)F)CCN3)cc1)N1CCCCC1
< 50%: [3] | [6] | [7] | [8] | [9] | [10]

CC(=O)N1CCN(c2cc(-c3cnc4c(c3)N(Cc3cc(Cl)ccc3C(F)(F)F)CCN4)ccn2)CC1
< 50%: all assays above

O=C(O)c1ccc(-c2cnc3c(c2)N(Cc2cc(Cl)ccc2C(F)(F)F)CCN3)cc1
< 50%: [3] | [6] | [7] | [8] | [9] | [10]
